From article PMC6407616 (Molecular cell, 2018)
Changes are numbered by the printed parent chain. Names may count otherwise.

What was measured:
[1] = target: H3Kc9me3 601 dinucleosome with 20 bp DNA linker (Xenopus laevis); assay: negative stain electron microscopy
ZMET2 [2] = target: T1, ZMET2 (Zea mays, UniProt Q9AXT8); assay: DNA methyltransferase assay on unmethylated or hemimethylated 38 bp duplexed DNA; assay type: biochemical; details: 300 nM 38 bp duplex; single-turnover, saturating ZMET2; no peptide; n=2
T1 sequence (Q9AXT8 1-912): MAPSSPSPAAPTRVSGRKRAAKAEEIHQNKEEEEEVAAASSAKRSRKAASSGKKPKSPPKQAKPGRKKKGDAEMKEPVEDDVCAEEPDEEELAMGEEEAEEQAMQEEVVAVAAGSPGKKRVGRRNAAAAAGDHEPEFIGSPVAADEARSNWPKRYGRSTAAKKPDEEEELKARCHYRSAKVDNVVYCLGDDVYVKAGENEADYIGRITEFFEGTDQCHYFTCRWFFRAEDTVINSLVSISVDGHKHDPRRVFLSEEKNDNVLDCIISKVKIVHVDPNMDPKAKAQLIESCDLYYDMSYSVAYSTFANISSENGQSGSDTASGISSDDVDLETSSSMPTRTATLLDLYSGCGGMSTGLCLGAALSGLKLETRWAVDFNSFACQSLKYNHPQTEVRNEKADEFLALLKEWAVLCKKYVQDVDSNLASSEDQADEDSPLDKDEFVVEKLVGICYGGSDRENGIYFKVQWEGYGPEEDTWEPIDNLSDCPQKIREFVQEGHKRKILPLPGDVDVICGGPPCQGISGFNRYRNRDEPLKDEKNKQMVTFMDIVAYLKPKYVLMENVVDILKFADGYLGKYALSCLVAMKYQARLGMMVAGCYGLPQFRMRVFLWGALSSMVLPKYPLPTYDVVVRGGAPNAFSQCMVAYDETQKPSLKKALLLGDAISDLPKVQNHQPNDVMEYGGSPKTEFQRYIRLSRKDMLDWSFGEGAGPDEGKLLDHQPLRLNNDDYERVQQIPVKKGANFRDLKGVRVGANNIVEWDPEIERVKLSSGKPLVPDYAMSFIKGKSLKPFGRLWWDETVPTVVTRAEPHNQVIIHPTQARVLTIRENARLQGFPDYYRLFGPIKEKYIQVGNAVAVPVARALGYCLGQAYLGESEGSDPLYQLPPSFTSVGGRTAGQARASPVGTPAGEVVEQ

ZMET2 [3] = target: ZMET2 (Zea mays, UniProt Q9AXT8 1-912); assay: fluorescence polarization
[4] = Size-exclusion chromatography coupled to multi angle light scattering; assay type: physicochemical; details: 20 mM Tris-HCl pH 8.0, 150 mM NaCl, 1 mM DTT; Figure S1E
In short: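 Recombinant ZMET2 was expressed with 0.2 mM IPTG at 20°C for 16–18 h, then purified by imidazole elution, TEV cleavage, Q anion exchange and Superdex 200 gel filtration. Samples were filtered and injected onto an S 050 size-exclusion column equilibrated overnight in MALS buffer. Molar mass was read by inline multi-angle light scattering with refractive index detection.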

H3Kc9me3 mononucleosomes = assay: FP binding of ZMET2 mutants to H3Kc9me3 mononucleosomes; design: species or system Xenopus laevis
naked 157 bp DNA = assay type: biochemical; details: in words, H3K9me0/2 peptides in trans, Figure S4E
[5] = FP binding of ZMET2 mutants to H3K9me2 tail peptides; details: in words; fluorescence polarization; n=2

Molecule: full-length recombinant ZMET2 (wild type) (from UniProt Q9AXT8 1-912) (enzyme)
- stoichiometry N (ZMET2 per dinucleosome) [1]: 1

Molecule: unmethylated: AACGCAGCATGCGCTGCTAGC GCAGCTAGCGCTGCATG (DNA AACGCAGCATGCGCTGCTAGCGCAGCTAGCGCTGCATG; DNA, backbone not given here)
- rate constant, 38 bp duplexed DNA without peptide (ZMET2 [2]): 5.3E-5 (±1.1E-5) min^−1

B1: 38 bp unmethylated duplex (dsDNA)
DNA 1: AACGCAGCATGCGCTGCTAGCGCAGCTAGCGCTGCATG
DNA 2: CATGCAGCGCTAGCTGCGCTAGCAGCGCATGCTGCGTT
- binding signal (ZMET2 [3]): 32 fold tighter than without H3K9me2

B2: 38 bp hemimethylated duplex (dsDNA)
DNA 1: B1 DNA 1
DNA 2: B1 DNA 2
modifications: 5mC at positions 5, 14, 23 and 32 of strand 1; complement unmethylated
- binding signal (ZMET2 [3]): 36 fold tighter than without H3K9me2

B3: ZMET2: full-length recombinant maintenance DNA methyltransferase from Zea mays (protein)
chain: T1 sequence (Q9AXT8 1-912)
modifications: left off: 6xHis, N-terminal, cleaved | SUMO, N-terminal, state not stated
- oligomeric state by molar mass measurement [4]: monomer

B4: CDx: ZMET2 mutated in the aromatic cage of the CD (F441A) (protein)
chain: T1 sequence (Q9AXT8 1-912) with F441A
modifications: left off: 6xHis, N-terminal, cleaved | SUMO, N-terminal, state not stated
- fold decrease in affinity for H3Kc9me3 nucleosomes vs wild type ZMET2 (H3Kc9me3 mononucleosomes; fluorescence polarization, n=2): 4 fold
- rate constant relative to wild type ZMET2, naked DNA (naked 157 bp DNA): comparable to wild type ZMET2
- binding to H3K9me2 peptides relative to wild type ZMET2 [5]: significantly decreased compared to wild type ZMET2

B5: BAHx: ZMET2 mutated in the aromatic cage of the BAH domain (W224L) (protein)
chain: T1 sequence (Q9AXT8 1-912) with W224L
modifications: left off: 6xHis, N-terminal, cleaved | SUMO, N-terminal, state not stated
- affinity for H3Kc9me3 nucleosomes relative to wild type ZMET2 (H3Kc9me3 mononucleosomes; in words, n=4): modestly tighter affinity for H3Kc9me3 nucleosomes
- binding to H3K9me2 peptides relative to wild type ZMET2 [5]: did not show a defect, showing instead modestly tighter binding
